What was measured:
Blood [1] = experiment: Biodistribution in ddY mouse blood at 10 uCi/100 uL, iv after 15 mins by gamma counting; format: ADME, organism-based; conditions: in vivo, 0.25 h
Summary of the method: (§1)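 Normal female ddY mice (5 weeks, about 20 g; n = 4 per group) received radiotracer iv. Organs were removed and weighed at 2–120 min and counted in a γ-counter. Percent dose per gram of wet tissue was calculated against diluted aliquots of the injected material and reported as mean ± SD.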

Intestine [2] = experiment: Biodistribution in ddY mouse intestine at 10 uCi/100 uL, iv after 30 mins by gamma counting; format: ADME, organism-based; conditions: in vivo, 0.5 h; summary of the method: as §1
Stomach [3] = experiment: Biodistribution in ddY mouse stomach at 10 uCi/100 uL, iv after 15 mins by gamma counting; format: ADME, organism-based; conditions: in vivo, 0.25 h
Heart [4] = experiment: Biodistribution in ddY mouse heart at 10 uCi/100 uL, iv after 2 mins by gamma counting; format: ADME, organism-based; conditions: in vivo; summary of the method: as §1
Bone [5] = experiment: Biodistribution in ddY mouse bone at 10 uCi/100 uL, iv after 15 mins by gamma counting; format: ADME, organism-based, Bone element; conditions: in vivo, 0.25 h; summary of the method: as §1
Brain [6] = experiment: Biodistribution in ddY mouse brain at 10 uCi/100 uL, iv after 15 mins by gamma counting; format: ADME, organism-based; conditions: in vivo, 0.25 h; summary of the method: as §1
Intestine [7] = experiment: Biodistribution in ddY mouse intestine at 10 uCi/100 uL, iv after 60 mins by gamma counting; format: ADME, organism-based; conditions: in vivo, 1 h; summary of the method: as §1
Brain [8] = experiment: Ratio of drug uptake in ddY mouse brain at 10 uCi/100 uL, iv after 2 mins to drug uptake in ddY mouse brain at 10 uCi/100 uL, iv after 60 mins; format: ADME, organism-based; conditions: in vivo
Summary of the method: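 Normal female ddY mice (5 weeks, about 20 g) received the radiotracer iv, with groups of 4 per time point. At 2 and 60 min, brain and other organs were excised and weighed and counted in a γ-counter. %ID/g wet tissue was taken against diluted injectate aliquots. The ratio is brain %ID/g at 2 min divided by brain %ID/g at 60 min.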

Intestine [9] = experiment: Biodistribution in ddY mouse intestine at 10 uCi/100 uL, iv after 2 mins by gamma counting; format: ADME, organism-based; conditions: in vivo; summary of the method: as §1
Brain [10] = experiment: Biodistribution in ddY mouse brain at 10 uCi/100 uL, iv after 2 mins by gamma counting; format: ADME, organism-based; conditions: in vivo; summary of the method: as §1
Liver [11] = experiment: Biodistribution in ddY mouse liver at 10 uCi/100 uL, iv after 30 mins by gamma counting; format: ADME, organism-based; conditions: in vivo, 0.5 h
Bone [12] = experiment: Biodistribution in ddY mouse bone at 10 uCi/100 uL, iv after 30 mins by gamma counting; format: ADME, organism-based, Bone element; conditions: in vivo, 0.5 h; summary of the method: as §1
Liver [13] = experiment: Biodistribution in ddY mouse liver at 10 uCi/100 uL, iv after 2 mins by gamma counting; format: ADME, organism-based; conditions: in vivo
Heart [14] = experiment: Biodistribution in ddY mouse heart at 10 uCi/100 uL, iv after 60 mins by gamma counting; format: ADME, organism-based; conditions: in vivo, 1 h; summary of the method: as §1
Intestine [15] = experiment: Biodistribution in ddY mouse intestine at 10 uCi/100 uL, iv after 15 mins by gamma counting; format: ADME, organism-based; conditions: in vivo, 0.25 h; summary of the method: as §1
Blood [16] = experiment: Biodistribution in ddY mouse blood at 10 uCi/100 uL, iv after 30 mins by gamma counting; format: ADME, organism-based; conditions: in vivo, 0.5 h; summary of the method: as §1
Kidney [17] = experiment: Biodistribution in ddY mouse kidney at 10 uCi/100 uL, iv after 15 mins by gamma counting; format: ADME, organism-based; conditions: in vivo, 0.25 h
Blood [18] = experiment: Biodistribution in ddY mouse blood at 10 uCi/100 uL, iv after 60 mins by gamma counting; format: ADME, organism-based; conditions: in vivo, 1 h; summary of the method: as §1
Spleen [19] = experiment: Biodistribution in ddY mouse spleen at 10 uCi/100 uL, iv after 60 mins by gamma counting; format: ADME, organism-based; conditions: in vivo, 1 h
Stomach [20] = experiment: Biodistribution in ddY mouse stomach at 10 uCi/100 uL, iv after 60 mins by gamma counting; format: ADME, organism-based; conditions: in vivo, 1 h
Stomach [21] = experiment: Biodistribution in ddY mouse stomach at 10 uCi/100 uL, iv after 30 mins by gamma counting; format: ADME, organism-based; conditions: in vivo, 0.5 h
Brain [22] = experiment: Biodistribution in ddY mouse brain at 10 uCi/100 uL, iv after 60 mins by gamma counting; format: ADME, organism-based; conditions: in vivo, 1 h; summary of the method: as §1
Lung [23] = experiment: Biodistribution in ddY mouse lung at 10 uCi/100 uL, iv after 2 mins by gamma counting; format: ADME, organism-based; conditions: in vivo
Bone [24] = experiment: Biodistribution in ddY mouse bone at 10 uCi/100 uL, iv after 60 mins by gamma counting; format: ADME, organism-based, Bone element; conditions: in vivo, 1 h; summary of the method: as §1
Spleen [25] = experiment: Biodistribution in ddY mouse spleen at 10 uCi/100 uL, iv after 2 mins by gamma counting; format: ADME, organism-based; conditions: in vivo
Heart [26] = experiment: Biodistribution in ddY mouse heart at 10 uCi/100 uL, iv after 30 mins by gamma counting; format: ADME, organism-based; conditions: in vivo, 0.5 h; summary of the method: as §1
Stomach [27] = experiment: Biodistribution in ddY mouse stomach at 10 uCi/100 uL, iv after 2 mins by gamma counting; format: ADME, organism-based; conditions: in vivo
Blood [28] = experiment: Biodistribution in ddY mouse blood at 10 uCi/100 uL, iv after 2 mins by gamma counting; format: ADME, organism-based; conditions: in vivo; summary of the method: as §1
Lung [29] = experiment: Biodistribution in ddY mouse lung at 10 uCi/100 uL, iv after 15 mins by gamma counting; format: ADME, organism-based; conditions: in vivo, 0.25 h
Spleen [30] = experiment: Biodistribution in ddY mouse spleen at 10 uCi/100 uL, iv after 15 mins by gamma counting; format: ADME, organism-based; conditions: in vivo, 0.25 h
Heart [31] = experiment: Biodistribution in ddY mouse heart at 10 uCi/100 uL, iv after 15 mins by gamma counting; format: ADME, organism-based; conditions: in vivo, 0.25 h; summary of the method: as §1
Liver [32] = experiment: Biodistribution in ddY mouse liver at 10 uCi/100 uL, iv after 15 mins by gamma counting; format: ADME, organism-based; conditions: in vivo, 0.25 h
Lung [33] = experiment: Biodistribution in ddY mouse lung at 10 uCi/100 uL, iv after 30 mins by gamma counting; format: ADME, organism-based; conditions: in vivo, 0.5 h
Brain [34] = experiment: Biodistribution in ddY mouse brain at 10 uCi/100 uL, iv after 30 mins by gamma counting; format: ADME, organism-based; conditions: in vivo, 0.5 h; summary of the method: as §1
Kidney [35] = experiment: Biodistribution in ddY mouse kidney at 10 uCi/100 uL, iv after 30 mins by gamma counting; format: ADME, organism-based; conditions: in vivo, 0.5 h
Liver [36] = experiment: Biodistribution in ddY mouse liver at 10 uCi/100 uL, iv after 60 mins by gamma counting; format: ADME, organism-based; conditions: in vivo, 1 h
[37] = Partition coefficient, log D of the compound; format: physicochemical; conditions: octanol/water
Summary of the method: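 Radiotracer partitioned between n-octanol and PBS: vortexed 3 min at room temperature, centrifuged 5 min at 3000 rpm. Weighed samples of the octanol (100 μL) and buffer (500 μL) layers were counted. log D is the log of the ratio of counts per gram, octanol versus PBS.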

Kidney [38] = experiment: Biodistribution in ddY mouse kidney at 10 uCi/100 uL, iv after 60 mins by gamma counting; format: ADME, organism-based; conditions: in vivo, 1 h
Bone [39] = experiment: Biodistribution in ddY mouse bone at 10 uCi/100 uL, iv after 2 mins by gamma counting; format: ADME, organism-based, Bone element; conditions: in vivo; summary of the method: as §1
Spleen [40] = experiment: Biodistribution in ddY mouse spleen at 10 uCi/100 uL, iv after 30 mins by gamma counting; format: ADME, organism-based; conditions: in vivo, 0.5 h
Lung [41] = experiment: Biodistribution in ddY mouse lung at 10 uCi/100 uL, iv after 60 mins by gamma counting; format: ADME, organism-based; conditions: in vivo, 1 h
Kidney [42] = experiment: Biodistribution in ddY mouse kidney at 10 uCi/100 uL, iv after 2 mins by gamma counting; format: ADME, organism-based; conditions: in vivo

Question: With `CN(C)c1ccc(/C=C/C(=O)/C=C/c2ccc(OCCOCCOCC[18F])cc2)cc1` as the compound, how does the Drug uptake (Blood [1]) read?
Answer: The Drug uptake was 3.89 % ID/g.

Question: And the Drug uptake (Intestine [2])?
Answer: The Drug uptake was 17.5 % ID/g.

Question: And the Drug uptake (Stomach [3])?
Answer: Its Drug uptake is 7.39 % ID/organ.

Question: And the Drug uptake (Heart [4])?
Answer: The Drug uptake was 7.6 % ID/g.

Question: What about the Drug uptake (Bone [5]) of the same compound?
Answer: Its Drug uptake is 2.42 % ID/g.

Question: And the Drug uptake (Brain [6])?
Answer: The Drug uptake was 1.51 % ID/g.

Question: And the Drug uptake (Intestine [7])?
Answer: Its Drug uptake is 21.57 % ID/g.

Question: And the Ratio (Brain [8])?
Answer: The Ratio was 4.59.

Question: What about the Drug uptake (Intestine [9]) of the same compound?
Answer: Its Drug uptake is 4.12 % ID/g.

Question: And the Drug uptake (Brain [10])?
Answer: Its Drug uptake is 4.13 % ID/g.

Question: What about the Drug uptake (Liver [11]) of the same compound?
Answer: Its Drug uptake is 14.07 % ID/g.

Question: What about the Drug uptake (Bone [12]) of the same compound?
Answer: The Drug uptake was 2.08 % ID/g.

Question: And the Drug uptake (Liver [13])?
Answer: Its Drug uptake is 22.32 % ID/g.

Question: And the Drug uptake (Heart [14])?
Answer: Its Drug uptake is 1.47 % ID/g.

Question: What about the Drug uptake (Intestine [15]) of the same compound?
Answer: Its Drug uptake is 10.53 % ID/g.

Question: And the Drug uptake (Blood [16])?
Answer: The Drug uptake was 2.46 % ID/g.

Question: And the Drug uptake (Kidney [17])?
Answer: The Drug uptake was 12.77 % ID/g.

Question: And the Drug uptake (Blood [18])?
Answer: The Drug uptake was 1.6 % ID/g.

Question: What about the Drug uptake (Spleen [19]) of the same compound?
Answer: Its Drug uptake is 1.93 % ID/g.

Question: What about the Drug uptake (Stomach [20]) of the same compound?
Answer: Its Drug uptake is 3.98 % ID/organ.

Question: And the Drug uptake (Stomach [21])?
Answer: The Drug uptake was 6 % ID/organ.

Question: And the Drug uptake (Brain [22])?
Answer: Its Drug uptake is 0.9 % ID/g.

Question: And the Drug uptake (Lung [23])?
Answer: The Drug uptake was 12.3 % ID/g.

Question: What about the Drug uptake (Bone [24]) of the same compound?
Answer: Its Drug uptake is 2.33 % ID/g.

Question: What about the Drug uptake (Spleen [25]) of the same compound?
Answer: Its Drug uptake is 4.26 % ID/g.

Question: What about the Drug uptake (Heart [26]) of the same compound?
Answer: Its Drug uptake is 1.9 % ID/g.

Question: And the Drug uptake (Stomach [27])?
Answer: The Drug uptake was 6.28 % ID/organ.

Question: What about the Drug uptake (Blood [28]) of the same compound?
Answer: The Drug uptake was 5.38 % ID/g.

Question: What about the Drug uptake (Lung [29]) of the same compound?
Answer: Its Drug uptake is 6.34 % ID/g.

Question: And the Drug uptake (Spleen [30])?
Answer: The Drug uptake was 6.19 % ID/g.

Question: What about the Drug uptake (Heart [31]) of the same compound?
Answer: Its Drug uptake is 3.33 % ID/g.

Question: What about the Drug uptake (Liver [32]) of the same compound?
Answer: Its Drug uptake is 24.41 % ID/g.

Question: What about the Drug uptake (Lung [33]) of the same compound?
Answer: Its Drug uptake is 3.38 % ID/g.

Question: What about the Drug uptake (Brain [34]) of the same compound?
Answer: The Drug uptake was 1.04 % ID/g.

Question: What about the Drug uptake (Kidney [35]) of the same compound?
Answer: Its Drug uptake is 7.13 % ID/g.

Question: And the Drug uptake (Liver [36])?
Answer: Its Drug uptake is 6.88 % ID/g.

Question: And the logD [37]?
Answer: Its logD is 2.97.

Question: And the Drug uptake (Kidney [38])?
Answer: The Drug uptake was 3.67 % ID/g.

Question: What about the Drug uptake (Bone [39]) of the same compound?
Answer: The Drug uptake was 2.88 % ID/g.

Question: And the Drug uptake (Spleen [40])?
Answer: Its Drug uptake is 4.46 % ID/g.

Question: What about the Drug uptake (Lung [41]) of the same compound?
Answer: Its Drug uptake is 1.86 % ID/g.

Question: And the Drug uptake (Kidney [42])?
Answer: The Drug uptake was 12.95 % ID/g.

Reference: ChEMBL document CHEMBL1765020, “Synthesis and structure-affinity relationships of novel dibenzylideneacetone derivatives as probes for β-amyloid plaques” (J Med Chem, 2011)
